ChEMBL document CHEMBL1641445, “Synthesis, antiprotozoal, antimicrobial, β-hematin inhibition, cytotoxicity and methemoglobin (MetHb) formation activities of bis(8-aminoquinolines)” (Bioorg Med Chem, 2011)
≈ marks a conversion by molar mass, not a printed value. Calls of active or inactive are those of the source. The rule behind the calls is not given here.

What was measured:
[1] = Hematotoxicity against RBC assessed as formation of methemoglobin at 20 ug/ml relative to control; type: cell-based; conditions: erythrocyte
In short: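 Metabolism-linked methemoglobin toxicity in vitro. Percent MetHb formation was determined at 20 µg/mL of compound relative to vehicle control.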

[2] = tested on: Vero; assay: Cytotoxicity against african green monkey Vero cells up to 10 ug/ml by neutral red assay; type: cell-based; conditions: chlorocebus sabaeus
In short: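 Vero (monkey kidney) cells were exposed up to a highest concentration of 10 µg/mL. Viability was read by neutral red uptake.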

[3] = Inhibition of beta-hematin formation; type: functional
[4] = tested on: Leishmania donovani; assay: Antileishmanial activity against promastigotes of Leishmania donovani by alamar blue assay; type: functional, organism-based
[5] = tested on: Plasmodium falciparum; assay: Antimalarial activity against chloroquine-sensitive Plasmodium falciparum D6 by LDH assay; type: functional, organism-based
In short: (§1)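 Antiplasmodial activity was measured in vitro against P. falciparum blood-stage cultures. Read-out was parasite lactate dehydrogenase (LDH) activity, with IC50 values expressed in µg/mL. The same protocol was used for the D6 and W2 strains.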

[6] = tested on: Plasmodium falciparum; assay: Antimalarial activity against chloroquine-resistant Plasmodium falciparum W2 by LDH assay; type: functional, organism-based; in short: as §1
[7] = tested on: Plasmodium berghei; assay: Antimalarial activity against Plasmodium berghei infected in mouse assessed as complete elimination of malaria parasites from animals at 100 mg/kg, po qd for 4 days measured up to 60 days; type: functional, organism-based; parameters: dose 100 mg/kg
In short: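 Rodent P. berghei (sensitive strain) blood-schizontocidal model, 6 mice per group. Compounds were given orally once daily for 4 days at 10, 25, 50 or 100 mg/kg/day. Cure meant complete parasite elimination with survival to day D+60.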

[8] = tested on: Staphylococcus aureus; assay: Antibacterial activity against methicillin-resistant Staphylococcus aureus ATCC 43300 by CLSI method; type: functional, organism-based
In short: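 Broth dilution method (NCCLS M7-A5). […] MIC is the lowest concentration allowing no detectable growth. MBC is the lowest concentration killing the organism. Highest test concentration was 20 µg/mL.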

[9] = tested on: Mycobacterium intracellulare; assay: Antibacterial activity against Mycobacterium intracellular ATCC 23068 at 20 ug/ml by CLSI method; type: functional, organism-based
[10] = tested on: Candida albicans; assay: Antifungal activity against Candida albicans ATCC 90028 at 20 ug/ml; type: functional, organism-based
[11] = tested on: Cryptococcus neoformans; assay: Antifungal activity against Cryptococcus neoformans ATCC 90113; type: functional, organism-based
[12] = tested on: Mycobacterium intracellulare; assay: Antibacterial activity against Mycobacterium intracellular ATCC 23068 by CLSI method; type: functional, organism-based
[13] = tested on: Aspergillus fumigatus; assay: Antifungal activity against Aspergillus fumigatus ATCC 90906 at 20 ug/ml; type: functional, organism-based
[14] = tested on: Nakaseomyces glabratus; assay: Antifungal activity against Candida glabrata at 20 ug/ml; type: functional, organism-based
[15] = tested on: Pichia kudriavzevii; assay: Antifungal activity against Candida krusei at 20 ug/ml; type: functional, organism-based
[16] = Leishmania donovani, read-out: IC50
[17] = Plasmodium falciparum, D6, read-out: IC50
[18] = Plasmodium falciparum, W2, read-out: IC50

| SMILES | Methemoglobin formation [1] [%] | Activity [2] | IC50 [3] [µM] | IC90 [4] | IC50 [4, 16] [µg/mL] | IC90 ([4]; Leishmania donovani) [µg/mL] | IC50 [5, 17] [µg/mL] | IC50 [6, 18] [µg/mL] | also measured |
| --- | --- | --- | --- | --- | --- | --- | --- | --- | --- |
| COc1cc(NC(C)CCCNC(=O)c2cncc(C(=O)NCCCC(C)Nc3cc(OC)cc4ccc(C(C)(C)C)nc34)c2)c2nc(C(C)(C)C)ccc2c1.Cl (centres undefined) | 0.55 | Non-toxic | 120 | inactive | 19 | – | – | – | – |
| N=C(N)c1ccc(OCCCCCOc2ccc(C(=N)N)cc2)cc1 [PENTAMIDINE] | – | – | – | – | – | 3.8 (≈ 11.2 µM) | – | – | – |
| COc1cc(NC(C)CCCNC(=O)NC(=O)NCCCC(C)Nc2cc(OC)cc3ccc(C(C)(C)C)nc23)c2nc(C(C)(C)C)ccc2c1.Cl.Cl (centres undefined) | 8.8 | Non-toxic | > 1000 | – | 25 | > 40 | – | – | IC50 [5]: Not Active; IC50 [6]: Not Active |
| COc1cc(NC(C)CCCNC(=S)NCCCC(C)Nc2cc(OC)cc3ccc(C(C)(C)C)nc23)c2nc(C(C)(C)C)ccc2c1.Cl.Cl (centres undefined) | 0.75 | Non-toxic | > 1000 | – | 9 | 31 | 3 | 2.3 | – |
| COc1cc(NC(C)CCCNSC(=O)NCCCC(C)Nc2cc(OC)cc3cccnc23)c2ncccc2c1.Cl.Cl (centres undefined) | 10.9 | Non-toxic | 153 | – | 20 | 38 | – | 4.76 | IC50 [5]: Not Active |
| COc1cc(NC(C)CCCNC(=O)NC(=O)NCCCC(C)Nc2cc(OC)cc3cccnc23)c2ncccc2c1.Cl.Cl (centres undefined) | 2.25 | Non-toxic | 155 | inactive | – | – | 4.76 | 3.4 | IC50 [4]: Not Active; Activity [7]: inactive |
| COc1cc(NC(C)CCCNC(=O)c2cccc(C(=O)NCCCC(C)Nc3cc(OC)cc4cccnc34)n2)c2ncccc2c1.Cl (centres undefined) | 5.7 | Non-toxic | 123 | inactive | 6.5 | – | – | 2.3 | – |
| COc1cc(NC(C)CCCNC(=O)NCCCC(C)Nc2cc(OC)cc3ccc(C(C)(C)C)nc23)c2nc(C(C)(C)C)ccc2c1.Cl.Cl (centres undefined) | 1 | Non-toxic | > 1000 | inactive | – | – | 3 | – | IC50 [4]: Not Active; Activity [7]: inactive |
| COc1cc(NC(C)CCCNC(=O)NC(CCCN)C(=O)NCCCC(C)Nc2cc(OC)cc3cccnc23)c2ncccc2c1.Cl (single isomer, unassigned; 40) | 6.1 | Non-toxic | 154 | – | 18 | 39 | 4.2 | 2.8 | IC50 [8]: 10 µg/mL; MIC [8]: 20 µg/mL; IC50 [9]: Not Active; IC50 [10]: Not Active; IC50 [11]: 7 µg/mL |
| COc1cc(NC(C)CCCNCC(=O)NCCCC(C)Nc2cc(OC)cc3cccnc23)c2ncccc2c1.Cl.Cl (centres undefined) | 20.3 | Non-toxic | > 1000 | inactive | 20 | – | – | – | IC50 [5]: Not Active; IC50 [6]: Not Active |
| COc1cc(NC(C)CCCNC(=O)C(=O)NCCCC(C)Nc2cc(OC)cc3cccnc23)c2ncccc2c1.Cl.Cl (centres undefined) | 6.45 | Non-toxic | > 1000 | – | 15 | > 40 | – | – | IC50 [5]: Not Active; IC50 [6]: Not Active |
| COc1cc(NC(C)CCCNC(=O)NC(CCCCN)C(=O)NCCCC(C)Nc2cc(OC)cc3cccnc23)c2ncccc2c1.Cl (single isomer, unassigned) | 3.75 | Non-toxic | 80 | – | 18 | > 40 | 2.7 | 2.7 | – |
| COc1cc(NC(C)CCCNC(=O)NC(CCCNC(=N)N)C(=O)NCCCC(C)Nc2cc(OC)cc3cccnc23)c2ncccc2c1.Cl (single isomer, unassigned; 39) | 5.5 | Non-toxic | 88 | – | 19 | 36 | 2.4 | 1.5 | IC50 [8]: 15 µg/mL; MBC [8]: 20 µg/mL; IC50 [9]: Not Active; IC50 [10]: Not Active; IC50 [11]: 15 µg/mL; MFC [11]: 20 µg/mL; MIC [11]: 20 µg/mL |
| COc1cc(NC(C)CCCNC(=O)c2ccncc2C(=O)NCCCC(C)Nc2cc(OC)cc3ccc(C(C)(C)C)nc23)c2nc(C(C)(C)C)ccc2c1.Cl (centres undefined) | 1.2 | Non-toxic | 70 | – | 16 | 31 | 1.5 | 0.87 | IC50 [8]: 15 µg/mL; MBC [8]: 20 µg/mL; MIC [8]: 20 µg/mL; IC50 [9]: Not Active; MBC [9]: inactive; MIC [9]: inactive |
| COc1cc(NC(C)CCCNC(=O)NC(CCCNC(=N)N)C(=O)NCCCC(C)Nc2cc(OC)cc3cccnc23)c2ncccc2c1.Cl (single isomer, unassigned; 36) | 3.1 | Non-toxic | 90 | – | – | 7.2 | – | – | IC50 [8]: 15 µg/mL; MIC [8]: 20 µg/mL; IC50 [12]: 15 µg/mL; MBC [12]: 20 µg/mL; MIC [12]: 20 µg/mL; IC50 [10]: Not Active; IC50 [11]: 6.5 µg/mL; MFC [11]: 10 µg/mL; MIC [11]: 10 µg/mL |
| COc1cc(NC(C)CCCNC(=O)NC(CCCN)C(=O)NCCCC(C)Nc2cc(OC)cc3cccnc23)c2ncccc2c1.Cl (single isomer, unassigned; 37) | 7.9 | Non-toxic | 88 | – | 14 | 40 | 2.8 | 2 | IC50 [10]: Not Active; IC50 [11]: 15 µg/mL; MFC [11]: 20 µg/mL; MIC [11]: 20 µg/mL |
| COc1cc(NC(C)CCCNC(=O)c2cccc(C(=O)NCCCC(C)Nc3cc(OC)cc4ccc(C(C)(C)C)nc34)n2)c2nc(C(C)(C)C)ccc2c1.Cl (centres undefined) | 0.25 | Non-toxic | > 1000 | inactive | – | – | – | 4.5 | IC50 [5]: Not Active; IC50 [4]: Not Active |
| COc1cc(NC(C)CCCNC(=O)NC(CCCNC(=N)N)C(=O)NCCCC(C)Nc2cc(OC)cc3cccnc23)c2ncccc2c1 (single isomer, unassigned; 39) | – | – | – | – | – | – | – | – | MBC [9]: inactive; MIC [9]: inactive; MFC [10]: inactive; MIC [10]: inactive; Activity [13]: inactive; Activity [14]: inactive; Activity [15]: inactive |
| COc1cc(NC(C)CCCNC(=O)c2ccncc2C(=O)NCCCC(C)Nc2cc(OC)cc3cccnc23)c2ncccc2c1.Cl (centres undefined) | 3.55 | Non-toxic | 108 | inactive | – | – | 3 | 1.7 | IC50 [4]: Not Active |
| COc1cc(NC(C)CCCN)c2nc(C(C)(C)C)ccc2c1 (centres undefined) | – | – | 2.9 | – | – | – | – | – | – |
| C[C@@H]1CC[C@H]2[C@@H](C)C(=O)O[C@@H]3O[C@@]4(C)CC[C@@H]1[C@]32OO4 [ARTEMISININ] | – | – | – | – | – | – | 0.015 (≈ 0.0531 µM) | – | – |
| COc1cc(NC(C)CCCNC(=O)c2cncc(C(=O)NCCCC(C)Nc3cc(OC)cc4cccnc34)c2)c2ncccc2c1.Cl (centres undefined) | 5.5 | Non-toxic | 110 | inactive | 18 | – | 3.3 | 3 | – |
| C[C@@H]1[C@H](O)[C@@H](C)/C=C/C=C/C=C/C=C/C=C/C=C/C=C/[C@H](O[C@@H]2O[C@H](C)[C@@H](O)[C@H](N)[C@@H]2O)C[C@@H]2O[C@](O)(C[C@@H](O)C[C@@H](O)[C@H](O)CC[C@@H](O)C[C@@H](O)CC(=O)O[C@H]1C)C[C@H](O)[C@H]2C(=O)O [AMPHOTERICIN B] | – | – | – | – | – | 0.35 (≈ 0.379 µM) | – | – | – |
| COc1cc(NC(C)CCCNC(=O)NCCCC(C)Nc2cc(OC)cc3cccnc23)c2ncccc2c1.Cl.Cl (centres undefined) | 9.8 | Non-toxic | > 1000 | inactive | – | – | 4.76 | 4.76 | IC50 [4]: Not Active; Activity [7]: inactive |
| COc1cc(NC(C)CCCNC(=O)N[C@@H](CCCCN)C(=O)NCCCC(C)Nc2cc(OC)cc3ccc(C(C)(C)C)nc23)c2nc(C(C)(C)C)ccc2c1.Cl (some centres undefined) | 1.1 | Non-toxic | > 1000 | – | 19 | 38 | – | – | IC50 [5]: Not Active; IC50 [6]: Not Active; IC50 [8]: 8 µg/mL; MBC [8]: 20 µg/mL; MIC [8]: 20 µg/mL; IC50 [9]: Not Active; MBC [9]: inactive; MIC [9]: inactive |
